Activity calls are given as the source filed them. The calls are words filed in the database; no cut-off is given here.
Experiments:
Mus musculus [1] = organism: Mus musculus; assay: Inhibition of hedgehog signaling pathway in mouse Ptch+/- p53-/- medulloblastoma cells assessed as reduction in ptch1 mRNA expression at 5 uM by RT-qPCR analysis
Outline: (§1)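 ptch+/−;p53−/− medulloblastoma cells kept in Neurobasal A/B-27 medium with EGF and bFGF, then treated. Gli1 and ptch1 mRNA measured by RT-qPCR. Data given as mean ± SD.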

Mus musculus [2] = organism: Mus musculus; assay: Inhibition of hedgehog signaling pathway in mouse Ptch+/- p53-/- medulloblastoma cells assessed as reduction in GLI1 mRNA expression at 5 uM by RT-qPCR analysis; outline: as §1
[3] = Inhibition of hedgehog signaling pathway in mouse Light2 cells in Shh conditioned medium by Gli-luciferase reporter gene assay; type: cell-based; conditions: Mus musculus
Outline: (§2)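 Light II cells (NIH-3T3 stably transfected with Gli-responsive firefly luciferase and Renilla expression vector) stimulated with ShhN conditioned medium. This medium was collected from ShhN-transfected HEK293 cells kept in 0.1% FBS. Firefly luciferase normalized to Renilla. IC50 given as mean ± SD (nM) from three separate experiments.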

[4] = Inhibition of hedgehog signaling pathway in mouse C3H10T1/2 cells assessed as inhibition of hedgehog-induced cell differentiation after 48 hrs by luminescence assay; type: cell-based; conditions: C3H 10T1/2, 48 h
Mus musculus [5] = organism: Mus musculus; assay: Inhibition of hedgehog signaling pathway in mouse Light2 cells in Shh conditioned medium at 1 uM by Gli-luciferase reporter gene assay relative to control; type: cell-based
[6] = Inhibition of hedgehog signaling pathway in mouse Light2 cells harboring Smo W535L mutant after 36 hrs by Gli luciferase activity; type: cell-based
Outline: (§3)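 Light II cells (NIH-3T3 stably carrying Gli-responsive firefly luciferase and Renilla vector) transfected with wild-type, D473H or W535L Smo plasmid. Exposed to compound for 36 h, then dual luciferase assay with firefly/Renilla normalization. IC50 derived and given as mean ± SD.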

[7] = Antitumor activity against mouse Ptch+/- p53-/- medulloblastoma cells implanted in athymic nude mouse assessed as tumor growth inhibition at 50 mg/kg, ip bid for 15 consecutive days; type: functional; conditions: Medulloblastoma cell, read-out: TGI
Outline: (§4)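 Spontaneous ptch+/−;p53−/− intracranial medulloblastomas passaged subcutaneously in athymic nude mice, then 1 mm3 fragments implanted in the right flank. Dosing started at 100−150 mm3 tumor volume, n = 5. Drug given ip twice daily for 15 days as a suspension in 0.5% methylcellulose, 0.2% Tween-80. Caliper volume (length × width2/2) taken twice weekly. TGI calculated on the last day from growth versus vehicle.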

[8] = Inhibition of hedgehog signaling pathway in mouse Light2 cells harboring Smo D473H mutant after 36 hrs by Gli luciferase activity; type: cell-based; outline: as §3
[9] = Inhibition of hedgehog signaling pathway in mouse Light2 cells harboring wild type Smo after 36 hrs by Gli luciferase activity; type: cell-based; outline: as §3
Mus musculus [10] = assay: Toxicity in athymic nude mouse implanted with mouse Ptch+/- p53-/- medulloblastoma cells assessed as body weight loss at 25 to 50 mg/kg, ip bid for 15 consecutive days; type: organism-based; conditions: in vivo
Outline: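 Body weight of nude mice (n = 5) carrying medulloblastoma allografts was followed during 15 days of twice-daily ip dosing in 0.5% methylcellulose/0.2% Tween-80 suspension. Data given as mean ± SD.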

[11] = Inhibition of hedgehog signaling pathway in mouse Shh Light2 cells harboring Gli2 plasmid assessed as reduction in Gli2-mediated transcriptional activity by luciferase reporter gene assay; type: cell-based
KB = assay: Cytotoxicity against human KB cells; type: cell-based
[12] = Antitumor activity against mouse Ptch+/- p53-/- medulloblastoma cells implanted in athymic nude mouse assessed as tumor growth inhibition at 25 mg/kg, ip bid for 15 consecutive days; type: functional; conditions: Medulloblastoma cell, read-out: TGI; outline: as §4
[13] = Inhibition of hedgehog signaling pathway in mouse Shh Light2 cells assessed as reduction in ShhN-induced GLI-mediated transcriptional activity by luciferase reporter gene assay; type: cell-based; outline: as §2
[14] = Inhibition of hedgehog signaling pathway in mouse Shh Light2 cells harboring Gli1 plasmid assessed as reduction in Gli1-mediated transcriptional activity by luciferase reporter gene assay; type: cell-based

inhibition (Mus musculus [1])	inhibition (Mus musculus [2])	IC50 [3]	EC50 [4]	IC50 [6]	IC50 [8]	IC50 [9]	IC50 [11]	IC50 [13]	IC50 [14]	SMILES	inhibition (Mus musculus [5])	inhibition in vivo at 50 mg/kg [7]	Activity (Mus musculus [10])	IC50 (KB)	inhibition in vivo at 25 mg/kg [12]
inactive	inactive	0.383 µM	0.06 µM							C[C@H](CO)N1C[C@H](C)[C@H](CN(C)S(=O)(=O)c2ccc(Cl)cc2Cl)Oc2c(NC(=O)C3CC3)cccc2C1=O	67%				
		0.023 µM		0.0398 µM	0.0375 µM	0.0357 µM	0.0249 µM	0.023 µM	0.0299 µM	COc1ccc(CN2C[C@@H]3CN(S(=O)(=O)c4ccc(Cl)cc4)CC[C@@H]3Oc3c(NC(=O)C4CC4)cccc3C2=O)cc1 (racemic)		73.4%	Non-Toxic	> 20 µM	57.5%

From ChEMBL document CHEMBL4017514, “Discovery of Novel Macrocyclic Hedgehog Pathway Inhibitors Acting by Suppressing the Gli-Mediated Transcription” (J Med Chem, 2017)
